Compound activity as filed in PubChem.
Hits are enriched below; roughly 8.8% of the tested compounds scored in any of these assays.
S1P1 ag pot: activates or potentiates agonism at human S1P1 receptor | S1P1 CRE-bla cells, forskolin, beta-lactamase FRET, potentiator mode; S1P1 agonist co-added at EC20, 2 nM; 100% = saturating reference agonist, 0% = basal | activation, % at 9.5 µM | actives 0.57% (n = 56,000);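 active means activation above a cutoff set at the mean activation of all tested compounds plus 3 SD, cut at about 54% in these data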;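 further: forskolin at 4 µM as EC80 and the EC20 agonist is SEW2871; 100% = SEW2871 at its EC100 plus forskolin at EC80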
M1 agonist: agonists of M1 muscarinic receptor; CHO-M1 cells, Fluo-4 calcium fluorescence, agonist mode; hits give high values; B-score at 10 µM; actives 3% (n = 64,000); AID 626;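 active means fluorescence rise, raw or as B-score row- and column-corrected plate score, outside the 99.7% band of its plate's samples, either direction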
S1P3 ag: S1P3 (human) receptor agonism; Q99500; S1P3 NFAT-BLA reporter cells, FRET ratio; relative to 1 µM S1P, basal subtracted; activation, % at 4.5 µM; actives 0.1% (n = 60,000); AID 373;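 active means activation above the screen-wide mean plus 3 SD, cut at about 4.5% in these data, passing the limit was not always enough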
Target sequence (Q99500 whole entry, looked up): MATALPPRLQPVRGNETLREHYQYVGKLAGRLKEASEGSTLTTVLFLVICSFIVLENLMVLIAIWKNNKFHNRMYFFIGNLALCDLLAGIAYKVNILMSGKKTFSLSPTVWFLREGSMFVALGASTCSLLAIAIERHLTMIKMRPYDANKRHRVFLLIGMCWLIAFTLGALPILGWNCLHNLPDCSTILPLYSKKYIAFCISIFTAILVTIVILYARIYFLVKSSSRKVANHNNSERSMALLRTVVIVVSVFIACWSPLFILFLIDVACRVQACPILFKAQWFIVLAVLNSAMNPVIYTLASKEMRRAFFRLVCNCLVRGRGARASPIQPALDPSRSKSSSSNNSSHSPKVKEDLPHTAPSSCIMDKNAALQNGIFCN
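Assay system: stable CHO line with human S1P3, Gα16, NFAT-BLA reporter; Detection: FRET β-lactamase substrate fluorescence, excitation 405 nm, 460/535 nm emission ratio, background-subtracted; Read-out: percent activation versus median 1 µM S1P response, basal-subtracted, per plate; Incubation: cells plated overnight, compound 4 h 37 °C, substrate 2 h RT.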
SF1 activator: activates the human nuclear receptor SF-1 | activation, % at 10 µM | CHO-K1 Gal4-SF-1 LBD luciferase reporter; % increase over DMSO SF-1-specific signal | AID 522 | actives 1.9% (n = 65,000) | Q13285;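 active means activation above the mean activation of all tested compounds plus 3 SD, cut at about 50% in these data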
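Material: CHO-K1 cells with Gal4–hSF-1 LBD chimera plus Gal4-driven luciferase / Input: 4,000 CHO-K1 cells per well / Incubation: compound exposure 20 h at 37 °C / Signal: luminescence read 15 min after SteadyLite luciferase reagent, after room-temperature equilibration / Read-out: percent activation versus DMSO / Benchmarks: DMSO negative control and −SF1 background wells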
M1 antagonist: antagonists of rat M1 muscarinic receptor. actives 3.4% (n = 64,000). B-score at 10 µM. CHO-M1 cells, Fluo-4 calcium, ACh EC80 antagonist mode; hits give low values;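 active means calcium fluorescence response, raw or row-and-column corrected B-score, differing from the plate sample mean either way at a set confidence level, mostly lower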
RORA act: RORA (human) activation; P35398; CHO-K1 Gal4-RORA LBD luciferase reporter, luminescence; percent increase over mock-subtracted basal signal; activation, % at 10 µM; actives 1.5% (n = 65,000); AID 560;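 active means activation above the mean of all tested compounds plus 3 SD, cut at about 49% in these data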;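 further: 0% = DMSO-treated RORA cells and 100% = added signal equal to DMSO minus mock-transfected cells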
M1 ag confirm: rat M1 muscarinic agonism, confirmation | shares compounds with M1 agonist | CHO-M1 cells, Fluo-4 calcium fluorescence, agonist mode; actives lie on both sides | fluorescence change (max-min) at 10 µM | actives 19% (n = 1,700);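 active means fluorescence change differs from the solvent-only DMSO control mean at a set confidence level in both duplicate runs; inconclusive means differs from solvent-only control mean in just one of two runs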;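 further: an EC20 dose of acetylcholine follows compound addition during the same imaging run; raw fluorescence intensity difference in instrument units with no normalization to controls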
M4 ag counter: counter-screen for M1 agonists: activity at rat M4 receptor | actives 9% (n = 1,700) | fluorescence change (max-min) at 10 µM | CHO M4/Gqi5 cells, Fluo-4 calcium fluorescence, agonist mode; actives lie on both sides | shares compounds with M1 agonist;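 active means fluorescence change differing from the plate's solvent-only control wells at 99.7% confidence in both duplicates, whether higher or lower; inconclusive means differs from solvent controls in only one of two duplicates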
Active calls of the source: *.

Results for Cn1cc(C(=O)c2ccccc2)cc1-c1nc2ccccc2n1C ?
S1P1 ag pot: -9; M1 agonist: 6.5*; S1P3 ag: -2; SF1 activator: 25; M1 antagonist: -0.63; RORA act: 13; M1 ag confirm: -3; M4 ag counter: -6.8

What do the screens show for `c1ccc(CCCNc2ncnc3nc[nH]c23)cc1`?
S1P1 ag pot: 3; M1 agonist: 1.7; S1P3 ag: -1; SF1 activator: -1; M1 antagonist: -0.45; RORA act: -11

What do the screens show for `Cc1ccc(-c2[nH]nc3c2C(c2ccc(OC(=O)N4CCOCC4)cc2)C(C#N)=C(N)O3)cc1` (stereo not given)?
S1P1 ag pot: -16; M1 agonist: 0.21; S1P3 ag: -1; SF1 activator: -8; M1 antagonist: -0.64; RORA act: 2

What do the screens show for `CCOC(=O)c1c(C)n(C)c2ccc(OCC(O)Cn3nc(C)cc3C)cc12` (stereo not given)?
S1P1 ag pot: -19; M1 agonist: 2.7*; S1P3 ag: -1; SF1 activator: -11; M1 antagonist: -0.36; RORA act: -11; M1 ag confirm: inconclusive; M4 ag counter: -40

How did O=C(c1cnc(N2CCN(c3ncccn3)CC2)c2ccccc12)N1CCN(c2ccccn2)CC1 do in these assays?
S1P1 ag pot: 20; M1 agonist: 12*; S1P3 ag: 0; SF1 activator: 8; M1 antagonist: -1.3; RORA act: -10; M1 ag confirm: -10; M4 ag counter: -12

How did CCOC(=O)C1CCCN(c2ncnc3c2oc2ccccc23)C1 (stereo not given) do in these assays?
S1P1 ag pot: 20; M1 agonist: 4.2*; S1P3 ag: -2; SF1 activator: 11; M1 antagonist: -3.3*; RORA act: 21; M1 ag confirm: 5.8; M4 ag counter: -44

What do the screens show for `NC(=O)CSc1nc(-c2ccccc2Cl)ns1`?
S1P1 ag pot: -16; M1 agonist: 0.1; S1P3 ag: -1; SF1 activator: 17; M1 antagonist: -0.26; RORA act: 19

How did CCOc1ccc(S(=O)(=O)N2CCN(c3ccccc3OC)CC2)c2cccnc12 do in these assays?
S1P1 ag pot: 10; M1 agonist: 5.2*; S1P3 ag: 0; SF1 activator: 4; M1 antagonist: -0.52; RORA act: 2; M1 ag confirm: -16; M4 ag counter: -49

What do the screens show for `O=C(O)CCSc1nnnn1-c1ccccc1`?
S1P1 ag pot: -1; M1 agonist: 0.47; S1P3 ag: 0; SF1 activator: 3; M1 antagonist: 0.42; RORA act: 3

What do the screens show for `Nc1ccc(Sc2nnnn2-c2ccccc2)c(Cl)c1`?
S1P1 ag pot: 34; M1 agonist: -0.27; S1P3 ag: 0; SF1 activator: -11; M1 antagonist: -0.21; RORA act: -24

How did NC(=O)C1CCN(c2ncnc3c2c(-c2ccccc2)cn3-c2ccccc2)CC1 do in these assays?
S1P1 ag pot: -17; M1 agonist: 3.7*; S1P3 ag: -1; SF1 activator: -20; M1 antagonist: -1.5; RORA act: 5; M1 ag confirm: inconclusive; M4 ag counter: -62

How did O=C(COc1ccc(S(=O)(=O)N2CCc3ccccc32)cc1Cl)NCc1ccccn1 do in these assays?
S1P1 ag pot: 21; M1 agonist: -0.16; S1P3 ag: 0; SF1 activator: 15; M1 antagonist: -0.4; RORA act: -6

Results for CCN1C(=O)/C(=C\N2CCCc3ccccc32)SC1=S ?
S1P1 ag pot: -18; M1 agonist: -0.21; S1P3 ag: -1; SF1 activator: -18; M1 antagonist: 1.4; RORA act: -7

How did CCOC(=O)N1CCC(NC(=O)C2CCCN(Cc3nc(-c4cccc(Cl)c4)oc3C)C2)CC1 (stereo not given) do in these assays?
S1P1 ag pot: 103*; M1 agonist: 10*; S1P3 ag: -2; SF1 activator: -58; M1 antagonist: -4.4*; RORA act: -63; M1 ag confirm: -5.4; M4 ag counter: -56

What do the screens show for `O=C(CN(Cc1ccccc1F)C(=O)Cn1nnc(-c2cccs2)n1)NCC1CCCO1` (stereo not given)?
S1P1 ag pot: -10; M1 agonist: -0.96; S1P3 ag: 0; SF1 activator: -2; M1 antagonist: -0.38; RORA act: 1

How did O=C(c1ccco1)N1CCN(c2nc3ccccc3n3nnnc23)CC1 do in these assays?
S1P1 ag pot: -38; M1 agonist: 7.4*; S1P3 ag: 0; SF1 activator: 8; M1 antagonist: -1.4; RORA act: 45; M1 ag confirm: 22; M4 ag counter: 14

Results for COCCNC(=O)c1ccccc1NC(=O)c1ccc(OC)c(OC)c1 ?
S1P1 ag pot: 4; M1 agonist: 31*; S1P3 ag: -1; SF1 activator: 0; M1 antagonist: 0.68; RORA act: -4; M1 ag confirm: -31*; M4 ag counter: -94*

How did CCCCOc1ccc(C(=O)NC)cc1 do in these assays?
S1P1 ag pot: -3; M1 agonist: -0.77; S1P3 ag: -1; SF1 activator: -7; M1 antagonist: 0.64; RORA act: -10

Results for CCn1c(SCC(=O)N2CCOCC2)nc2oc3c(Cl)cc(Cl)cc3c(=O)c2c1=O ?
S1P1 ag pot: 20; M1 agonist: 4.4*; S1P3 ag: -2; SF1 activator: -14; M1 antagonist: -0.78; RORA act: -41; M1 ag confirm: 5.6; M4 ag counter: 5

What do the screens show for `COc1ccc2c(c1)CCc1c(C(=O)NCCN3CCOCC3)noc1-2`?
S1P1 ag pot: -5; S1P3 ag: -1; SF1 activator: -3; RORA act: 19

What do the screens show for `CCN1CCN(C(c2cccs2)C(C)NC(=O)CC(C)C)CC1` (stereo not given)?
S1P1 ag pot: -6; M1 agonist: -2.7*; S1P3 ag: -1; SF1 activator: 4; M1 antagonist: 1.1; RORA act: -6; M1 ag confirm: inconclusive; M4 ag counter: -87

How did Cc1ccn2cc(CNS(=O)(=O)c3ccc(Cl)s3)nc2c1 do in these assays?
S1P1 ag pot: 14; M1 agonist: -0.68; S1P3 ag: 0; SF1 activator: -11; M1 antagonist: -0.3; RORA act: -3

Results for COCCNC(=O)c1ccc2c(c1)nc(C)n2-c1cc(OC)c(OC)c(OC)c1 ?
S1P1 ag pot: -33; M1 agonist: 0.31; S1P3 ag: 0; SF1 activator: 13; M1 antagonist: 0.89; RORA act: 4
